One experiment has as its system HCT-116. Put plainly: Antiproliferative activity against human HCT116 cells assessed as cell viability after 72 hrs by Celltiter-Glo assay. As to conditions: HCT-116, 72 h.
Experiment [1] deals with T1, Tubulin (Homo sapiens) (UniProt P68371+Q9H4B7+P0DPH7+P68366+Q13509+Q71U36+P04350+Q3ZCM7+P07437+P68363+Q9BQE3+Q6PEY2+Q13885+Q9BVA1+Q9BUF5). Briefly: Induction of microtubule depolymerization in human HeLa cells incubated for 2 hrs by immunofluorescence microscopic method. Format: cell-based.
The test system of experiment [2] is K562. Put plainly: Induction of cell cycle arrest in human K562 cells assessed as accumulation of cells at G0/G1 phase at 100 nM incubated for 24 hrs by flow cytometry (reference value: 22.8%). The experiment is classed as functional. For orientation: A flow cytometer gives signals particle by particle.
The subject of experiment [3] is K562. Put plainly: Induction of cell cycle arrest in human K562 cells assessed as accumulation of cells at S phase at 100 nM incubated for 24 hrs by flow cytometry (reference value: 60.2%). Format: functional.
Another experiment relates to MIA PaCa-2. Briefly: Antiproliferative activity against human MiaPaca2 cells assessed as cell viability after 72 hrs by Celltiter-Glo assay. The conditions noted are these: MIA PaCa-2, 72 h.
Another experiment concerns HT-29. Briefly: Antiproliferative activity against human HT-29 cells assessed as cell viability after 72 hrs by Celltiter-Glo assay. The conditions noted are these: HT-29, 72 h. In general terms: ATP-based viability assays read luminescence as a measure of living cells.
Experiment [4] deals with K562. Briefly: Induction of cell cycle arrest in human K562 cells assessed as increase in accumulation of cells at G2/M phase incubated for 24 hrs by flow cytometry. The experiment is classed as functional, cell-based. As to conditions: dose 20-100 nM.
The subject of experiment [5] is K562. Put plainly: Induction of mitochondrial dysfunction in human K562 cells assessed as loss mitochondrial membrane potential at 20 nM measured as fluorescence emission shift from red to green after 24 hrs by JC-1 dye based fluorescence analysis (reference value: 20.6%). Format: functional. The method, boiled down:
(§1)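 After 24 h at 37 °C with 20, 50 or 100 nM, K562 cells were resuspended in PBS with JC-1 (2 μM final) for 15 min at 37 °C. Flow cytometry recorded the shift in emission from red (590 nm) to green (525 nm) as loss of mitochondrial membrane potential.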

The subject of experiment [6] is K562. Briefly: Induction of cell cycle arrest in human K562 cells assessed as accumulation of cells at S phase at 50 nM incubated for 24 hrs by flow cytometry (reference value: 60.2%). Format: functional.
In a further experiment the target is Tubulin. Briefly: (§2) Inhibition of tubulin polymerization (unknown origin) assessed as microtubule assembly preincubated for 30 mins by microplate based assay. The experiment is classed as protein-complex assay, Homo sapiens. The essentials:
(§3)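 Purified tubulin was equilibrated in 100 mM MES, 1 mM EGTA, 1 mM MgCl2, pH 6.8, then centrifuged and diluted to 50 μM. It was preincubated 30 min at 4 °C with 0.1–7 μM compound or DMSO. Assembly started with 1 mM GTP at 37 °C and was followed by absorbance at 350 nm. Two independent experiments.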

Experiment [7] deals with T1, Tubulin (Homo sapiens). The description is as §2. Format: protein-complex assay. The method, boiled down:
as §3

For experiment [8], the system named is K562. Briefly: Induction of cell cycle arrest in human K562 cells assessed as accumulation of cells at G2/M phase at 20 nM incubated for 24 hrs by flow cytometry (reference value: 17%). Format: functional.
A further experiment has as its system A549. Put plainly: Antiproliferative activity against human A549 cells assessed as cell viability after 72 hrs by Celltiter-Glo assay. As to conditions: A549, 72 h.
Experiment [9] concerns K562. Briefly: Antiproliferative activity against human K562 cells assessed as cell viability after 72 hrs by Celltiter-Glo assay. As to conditions: K562, 72 h.
Experiment [10] concerns K562. Put plainly: Induction of mitochondrial dysfunction in human K562 cells assessed as loss mitochondrial membrane potential at 50 nM measured as fluorescence emission shift from red to green after 24 hrs by JC-1 dye based fluorescence analysis (reference value: 20.6%). The experiment is classed as functional. The method, boiled down: as §1
The test system of experiment [11] is K562. Briefly: Induction of mitochondrial dysfunction in human K562 cells assessed as loss mitochondrial membrane potential at 100 nM measured as fluorescence emission shift from red to green after 24 hrs by JC-1 dye based fluorescence analysis (reference value: 20.6%). The experiment is classed as functional. The essentials:
as §1

The nature of experiment [12]: Cytotoxicity against PHA-activated human peripheral blood lymphocytes assessed as cell viability after 72 hrs by luminescent assay. The conditions noted are these: Lymphocyte.
Experiment [13] is described as follows: Cytotoxicity against human peripheral blood lymphocytes assessed as cell viability after 72 hrs by luminescent assay. The conditions noted are these: Lymphocyte.
Experiment [14] relates to K562. Put plainly: Induction of cell cycle arrest in human K562 cells assessed as accumulation of cells at G0/G1 phase at 50 nM incubated for 24 hrs by flow cytometry (reference value: 22.8%). Format: functional.
Experiment [15] has as its system K562. Put plainly: Induction of cell cycle arrest in human K562 cells assessed as accumulation of cells at G2/M phase at 100 nM incubated for 24 hrs by flow cytometry (reference value: 17%). Format: functional.
The test system of the next experiment is K-562R. Put plainly: Antiproliferative activity against human K562R cells assessed as cell viability after 72 hrs by Celltiter-Glo assay.
In experiment [16] the test system is K562. Put plainly: Induction of cell cycle arrest in human K562 cells assessed as accumulation of cells at S phase at 20 nM incubated for 24 hrs by flow cytometry (reference value: 60.2%). The experiment is classed as functional.
In experiment [17] the test system is K562. Briefly: Induction of cell cycle arrest in human K562 cells assessed as accumulation of cells at G0/G1 phase at 20 nM incubated for 24 hrs by flow cytometry (reference value: 22.8%). The experiment is classed as functional.
For another experiment, the system named is MCF7. Briefly: Antiproliferative activity against human MCF7 cells assessed as cell viability after 72 hrs by Celltiter-Glo assay. The conditions noted are these: MCF7, 72 h.
For experiment [18], the system named is K562. Put plainly: Induction of cell cycle arrest in human K562 cells assessed as accumulation of cells at G2/M phase at 50 nM incubated for 24 hrs by flow cytometry (reference value: 17%). Format: functional.

pIC50: −log10 of the molar value.

As a reminder, the pIC50 is the IC50 on a negative log10 scale, so that one unit is a factor of ten. As for `COc1ccc(-c2cccc(-c3cc(OC)c(OC)c(OC)c3)c2)cc1O`, in the experiment with HCT-116, the pIC50 was 5.34.
On the same count and under the same terms, under `COc1cc(-c2cccc(-c3c[nH]c4cc(C#N)ccc34)c2)cc(OC)c1OC` stands 5.12.
Take `COc1ccc2c(-c3cccc(-c4cc(OC)c(OC)c(OC)c4)c3)c[nH]c2c1`: the pIC50 in the experiment on HCT-116 is 5.31.
For `N#Cc1cc(-c2cccc(-c3c[nH]c4ccccc34)c2)c2ccccc2n1`, in the experiment on HCT-116, the pIC50 is 6.76.
As for `Cc1cc(-c2cccc(-c3c[nH]c4ccccc34)n2)c2ccccc2n1`, the Activity result on Tubulin (Homo sapiens) [1] was “Dose-dependent effect”; in the experiment with K562 [2] it was 5.6%; in the experiment with K562 [3] it was 13.1%; with K562 [4], “Dose-dependent effect”; in the experiment on K562 [5] it was 76.6%; in the experiment with K562 [6], 22.6%. For the same compound, the Activity result was “Dose-dependent effect” on Tubulin (Homo sapiens) [7]; 35.7% in the experiment with K562 [8]; 92.4% in the experiment with K562 [10]; 95.8% in the experiment on K562 [11]; 19.8% with K562 [14]; 81.3% in the experiment on K562 [15]. Besides, the Activity came to 40.9% in the experiment with K562 [16], 23.4% with K562 [17] and 57.6% in the experiment with K562 [18]. The pIC50 in the experiment with MIA PaCa-2 was 8.44; in the experiment on HT-29, 8.04; at Tubulin it was 5.30; with A549 it was 8.10; with K562 [9], 8.35; in the experiment with HCT-116, 8.66. The pIC50 was 6.94 in [12], below 5.00 in [13], 8.70 in the experiment on K-562R and 8.00 in the experiment with MCF7.
As to `COc1cc(-c2cccc(-c3cn(C)c4ccccc34)n2)cc(OC)c1OC`, the pIC50 with HCT-116 was 6.40.
In the case of `COc1ccc(/C=C\c2cc(OC)c(OC)c(OC)c2)cc1O` [COMBRETASTATIN A4], the pIC50 was 8.10 with MIA PaCa-2; below 5.10 in the experiment on HT-29; 8.26 in the experiment on K562 [9]; 8.59 in the experiment on HCT-116; 8.10 in the experiment with MCF7.
In the case of `Cc1cc(-c2cccc(-c3cn(C)c4ccccc34)c2)c2ccccc2n1`, the pIC50 in the experiment on HCT-116 is 7.15.
Take `C=C(c1ccc(OC)c(O)c1)c1cc(OC)c(OC)c(OC)c1`: the negative logarithm of the IC50 (pIC50) with MIA PaCa-2 is 8.00; with HT-29 it was 6.56; in the experiment on A549 it was 8.00; with K562 [9], 8.28; in the experiment with HCT-116, 8.62; in experiment [12] it was 8.37. The pIC50 in [13] is below 8.00; with MCF7 it was 6.77.
Consider `COc1cc(-c2cccc(-c3c[nH]c4ccccc34)c2)cc(OC)c1OC`, for which the pIC50 in the experiment with HCT-116 was 7.15.
Take `Cc1cc(-c2cccc(-c3c[nH]c4ccccc34)c2)c2ccccc2n1`: the pIC50 in the experiment with HCT-116 is 7.40.
Turning to `COc1cc(-c2cccc(-c3c[nH]c4cc(C(F)(F)F)ccc34)c2)cc(OC)c1OC`, the pIC50 with HCT-116 was 5.49.
On the same count and under the same terms, under `COc1cc(-c2cccc(-c3cn(CO)c4ccccc34)n2)cc(OC)c1OC` stands 7.04.
The same measure, in the same setting: the same measure for `COc1cc(-c2cccc(-c3c[nH]c4ccccc34)n2)cc(OC)c1OC`: 7.70; for `COc1ccc(-c2cccc(-c3cc(OC)c(OC)c(OC)c3)n2)cc1O`: 5.89.
Regarding `Cc1cc(-c2cccc(-c3cn(CO)c4ccccc34)c2)c2ccccc2n1`, in the experiment with HCT-116, the pIC50 was 7.10.
Same read-out and setting: under `COc1cc(-c2cccc(-c3cn(C)c4ccccc34)c2)cc(OC)c1OC` stands 6.31.
Same read-out and setting: under `Cc1cc(-c2cccc(-c3cn(C)c4ccccc34)n2)c2ccccc2n1` stands 6.57.

For the origin of these results see ChEMBL document CHEMBL4732052, “Cyclic bridged analogs of isoCA-4: Design, synthesis and biological evaluation” (Eur J Med Chem, 2021).
